These results are taken from ChEMBL document CHEMBL1155425, “Synthesis and antitumor activity of 1-mesityl-3-(2-naphthoylmethano)-1H-imidazolium bromide” (Bioorg Med Chem Lett, 2010).

Series [1] deals with K562. Briefly: Cell cycle arrest in human K562 cells assessed as accumulation at G1 phase at 2 ug/ml after 24 hrs by flow cytometry. Format: functional. In short, it runs like this:
(§1)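 K562 cells, synchronized, treated 24 h. Trypsinized, washed in PBS, fixed overnight in ice-cold 70% EtOH. Treated with RNase A 100 µg/mL at 37 °C for 30 min, then stained with propidium iodide (final 50 µg/mL). 20,000 cells analyzed by flow cytometry for DNA content; phase percentages representative of three independent experiments.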

The subject of series [2] is K562. Briefly: Induction of apoptosis in human K562 cells at 2 ug/ml after 24 hrs by Annexin-V-FITC/PI double labelled cytometry. Format: functional. In short, it runs like this:
(§2)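 K562 cells (1 × 10⁶/mL) treated 24 h, then resuspended in binding buffer. Stained with Annexin V-FITC and PI for 15 min at room temperature in the dark, diluted in binding buffer, analyzed by flow cytometry. Apoptosis rate given as mean ± S.D. of at least three independent experiments.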

Series [3] has as its system K562. Briefly: Cell cycle arrest in human K562 cells assessed as accumulation at G1 phase at 10 ug/ml after 24 hrs by flow cytometry. The series is classed as functional. An outline of the steps: as §1
The subject of series [4] is K562. In words: Induction of apoptosis in human K562 cells at 10 ug/ml after 24 hrs by Annexin-V-FITC/PI double labelled cytometry. The series is classed as functional. An outline of the steps: as §2
The next series has as its system Mus musculus. Briefly: Acute toxicity in human A549 cells xenografted mouse at 10 to 80 mg/kg. The following applies: in vivo. Further details: dose 10-80 mg/kg. Format: organism-based. Background: A xenograft is tissue or cells of one species grown in another, often human tumour cells in immunodeficient mice.
Series [5] relates to A549. Briefly: Cytotoxicity in human A549 cells after 48 hrs by MTT assay. The series is classed as functional, cell-based. The following applies: A549, 48 h. An outline of the steps: (§3)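 Cells grown at 37 °C, 5% CO₂, in RPMI 1640 with 10% fetal serum. Exposed 48 h to compound at 0.1–100 µg/mL. Viability by MTT, absorbance at 570 nm. IC50 is the concentration giving 50% reduction in absorbance versus untreated cells; triplicate tests.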
(Tetrazolium assays rely on reduction of a dye to a coloured formazan, in cell work by metabolically active cells.)

A further series deals with Raji. In words: Cytotoxicity in human Raji cells after 48 hrs by MTT assay. The series is classed as functional, cell-based. An outline of the steps:
as §3

In a further series the test system is HepG2. Briefly: Cytotoxicity in human HepG2 cells after 48 hrs by MTT assay. The following applies: HepG2, 48 h. The series is classed as functional, cell-based. In short, it runs like this:
as §3

Series [6] deals with K562. In words: Cell cycle arrest in human K562 cells assessed as accumulation at S phase at 10 ug/ml after 24 hrs by flow cytometry. The series is classed as functional. In short, it runs like this: as §1
Series [7] deals with K562. Briefly: Cytotoxicity in human K562 cells after 48 hrs by MTT assay. Format: functional, cell-based. The following applies: K562, 48 h. In short, it runs like this:
as §3

In series [8] the test system is A549. In words: Antitumor activity against human A549 cells xenografted in nude mouse assessed as increase in tumor volume at 8 mg/kg, ip administered every 2 days for 19 days measured on day 19 postimplantation relative to tumor volume on day of implantation. The series is classed as functional. The following applies: route intraperitoneal. An outline of the steps:
(§4)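 Nude mice implanted s.c. in right flank with A549 cells (2 × 10⁷ cells/mL) on day 0. Treatment began at mean tumor ~100 mm³ (day 1). Compound in 0.5% CMC-Na given ip every 2 days for 19 days, 0.2 mL per 20 g body weight; cisplatin 1 mg/kg as reference. Caliper volume (W² × L)/2, expressed as RTV = TVn/TV₁.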

The subject of a further series is HEp-2. Briefly: Cytotoxicity in human Hep2 cells after 48 hrs by MTT assay. The series is classed as functional, cell-based. The following applies: HEp-2, 48 h. In short, it runs like this: as §3
Series [9] relates to K562. Briefly: Cell cycle arrest in human K562 cells assessed as accumulation at G2/M phase at 2 ug/ml after 24 hrs by flow cytometry. Format: functional. In short, it runs like this:
as §1
On the technique in general: In flow cytometry, cells or beads pass a laser one at a time.

A further series concerns SMMC-7721. Briefly: Cytotoxicity in human SMMC7721 cells after 48 hrs by MTT assay. The following applies: SMMC-7721, 48 h. The series is classed as functional, cell-based. In short, it runs like this: as §3
Another series relates to EJ. Briefly: Cytotoxicity in human EJ cells after 48 hrs by MTT assay. The series is classed as functional, cell-based. In short, it runs like this: as §3
The nature of series [10]: Selectivity ratio of IC50 for human A549 cells to IC50 for human Raji cells. The series is classed as functional.
Series [11] concerns A549. In words: Antitumor activity against human A549 cells xenografted in nude mouse assessed as increase in tumor volume at 4 mg/kg, ip administered every 2 days for 19 days measured on day 19 postimplantation relative to tumor volume on day of implantation. The series is classed as functional. The following applies: route intraperitoneal. An outline of the steps:
as §4

Series [12] deals with K562. In words: Cell cycle arrest in human K562 cells assessed as accumulation at G2/M phase at 10 ug/ml after 24 hrs by flow cytometry. Format: functional. An outline of the steps: as §1
Series [13] deals with K562. Briefly: Cell cycle arrest in human K562 cells assessed as accumulation at S phase at 2 ug/ml after 24 hrs by flow cytometry. The series is classed as functional. In short, it runs like this: as §1
Series [14] is described as follows: Selectivity ratio of IC50 for human A549 cells to IC50 for human Hep2 cells. The series is classed as functional.

Turning to `Cc1cc(C)c(-n2cc[n+](CC(=O)c3ccc4ccccc4c3)c2)c(C)c1.[Br-]`, the Activity in the series on K562 [1] is 40%; in the series on K562 [2], 8.1%; in the series with K562 [3], 56%; in the series on K562 [4] it was 15.5%; in the series with Mus musculus it was “Non-toxic”; in the series with K562 [6], 26%. Further, the values for the Activity in the series with K562 [9], in the series with K562 [12] and in the series with K562 [13] were 16%, 19% and 45%, respectively. For the same compound, the IC50 was 5 µg/mL in the series on A549 [5]; 0.7 µg/mL in the series on Raji; 2.2 µg/mL in the series with HepG2; 1.7 µg/mL in the series with K562 [7]; 0.3 µg/mL in the series on HEp-2; 1.8 µg/mL in the series on SMMC-7721. The compound also gave an IC50 in the series with EJ of 1.2 µg/mL. In addition, the figures for the “fold change (FC)” value in the series on A549 [8] and with A549 [11] were 3.1 and 5.3, respectively. For the same compound, the “Ratio IC50” value in [10] and in [14] was 8 in each case.

A word on the IC50: it is the concentration that gives 50% inhibition. A lower IC50 goes with higher potency.
